From ChEMBL document CHEMBL1671623, “Identification and biochemical characterization of small-molecule inhibitors of west nile virus serine protease by a high-throughput screen” (Antimicrob Agents Chemother, 2008) come the findings set out here.

SMILES strings stand for the structures. Calls of active or inactive are those of the source. No cut-off for these calls is given here. Peptide text beside a SMILES is read from it. * marks the point of attachment. AMC = Cc1cc(=O)oc2cc(N*)ccc12; Boc = CC(C)(C)OC(=O)*

The nature of series [1]: Inhibition of West Nile virus EG101 NS2BH/NS3 serine protease after 15 mins using Boc-Gly-Lys-Arg-AMC substrate by spectrofluorometry. A digest of the protocol: (§1)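 His-tagged NS2BH/NS3 complex expressed in E. coli and purified by Talon affinity and Sephadex G-75. 67 nM protease preincubated 15 min at room temperature with 50 µM inhibitor in 200 mM Tris-HCl pH 9.5, 6 mM NaCl, 30% glycerol. Substrate added at 100 µM final (Boc-GKR-AMC for WNV, Boc-GRR-AMC for DENV2) for 15 min. AMC fluorescence read at ex 390/em 465 nm. Activity expressed as percent of no-inhibitor control; triplicate.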

Series [2] is described as follows: Inhibition of Dengue virus 2 New Guinea C NS2BH/NS3 serine protease after 15 mins by spectrofluorometer in presence of Boc-Gly-Arg-Arg-AMC. Also noted: species or system dengue virus type 2. A digest of the protocol: as §1
Series [3] has as its system Vero. Nature of the series: (§2) Cytotoxicity against African green monkey Vero cells after 24 hrs by Cell Titer-Glo assay. It counts as cell-based. The following applies: chlorocebus sabaeus, vero, 24 h. In short, it runs like this: (§3)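 Vero cells seeded at 5,000 cells/well and grown 24 h at 37°C, 5% CO2. Compound added in triplicate in DMEM with 10% FBS and incubated a further 24 h. Viability read by CellTiter-Glo luminescence. Cytotoxicity expressed relative to no-compound wells; CC50 taken from the dose curve; two independent experiments.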
On the technique in general: Cellular ATP, detected with luciferase, serves as a proxy for viable cell number.

A short description of series [4]: as §2. It counts as cell-based. The following applies: chlorocebus sabaeus, Vero cells. In short, it runs like this:
as §3

For series [5], the system named is West Nile virus. Nature of the series: Antiviral activity against West Nile virus EG101 infected in Vero cells assessed as inhibition of viral replication measured 48 hrs post infection by luciferase reporter gene assay. It counts as functional, organism-based. A digest of the protocol: (§4)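 Vero cells pretreated 30 min with twofold serial dilutions of inhibitor in MEM with 10% FBS and 1% penicillin-streptomycin. Then infected with WNV reporter virus particles carrying a Renilla luciferase subgenomic replicon (approx. 1 x 10^4 RVPs, MOI 0.5 to 1.0). Lysates assayed for luciferase. EC50 from variable-slope sigmoidal nonlinear regression; triplicate.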
A general note: Reporter assays use an easily measured gene product as a stand-in for the process of interest.

In series [6] the test system is West Nile virus. Briefly: Inhibition of West Nile virus EG101 NS2BH/NS3 serine protease after 15 mins using Z-Val-Lys-Arg-MNA substrate assessed as increase in apparent Km/apparent Vmax ratio of substrate by Sigma plot. A digest of the protocol:
(§5)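 Steady-state kinetics with purified NS2BH/NS3 protease. Enzyme preincubated 15 min at room temperature with inhibitor at 0, 1.5, 2.5, 5 or 10 µM. Substrate then added at eight concentrations (10–400 µM) for 15 min. AMC or MNA fluorescence converted to rate via a standard curve. Kmapp/Vmaxapp and 1/Vmaxapp plotted against inhibitor concentration; Ki from kinetic fitting; repeated three times.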

Series [7] is described as follows: Selectivity index, ratio of CC50 for African green monkey Vero cells to EC50 for West Nile virus EG101. It is filed as toxicity, cell-based. The following applies: read-out: Selectivity Index.
In series [8] the test system is West Nile virus. Briefly: Antiviral activity against West Nile virus EG101 infected in Vero cells assessed as inhibition of viral replication measured 24 hrs post infection by luciferase reporter gene assay. It counts as functional, organism-based. In short, it runs like this: as §4
For series [9], the system named is West Nile virus. Nature of the series: Antiviral activity against West Nile virus EG101 infected in Vero cells assessed as inhibition of viral replication measured 72 hrs post infection by luciferase reporter gene assay. It counts as functional, organism-based. In short, it runs like this:
as §4

In series [10] the test system is West Nile virus. Briefly: Inhibition of West Nile virus EG101 NS2BH/NS3 serine protease after 15 mins using Boc-Gly-Lys-Arg-AMC substrate assessed as increase in apparent Km/apparent Vmax ratio of substrate by Sigma plot. In short, it runs like this: as §5
Series [11] is described as follows: Inhibition of protease activity of trypsin using Z-Gly-Pro-Arg-pNA substrate. A digest of the protocol:
(§6)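 Trypsin (67 nM) or factor Xa (25 nM) preincubated 15 min at room temperature with 50 µM inhibitor in 200 mM Tris-HCl pH 9.5, 6 mM NaCl, 30% glycerol. Substrate added at 100 µM for 15 min: Z-Gly-Pro-Arg-pNA for trypsin, read by absorbance at 405 nm; Boc-Ile-Glu-Gly-Arg-AMC for factor Xa, read by fluorescence. Aprotinin as positive control; triplicate.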

Series [12] has as its target Coagulation factor X (Homo sapiens) (UniProt P00742). Nature of the series: Inhibition of protease activity of factor 10a using Boc-Ile-Glu-Gly-Arg-AMC substrate. A digest of the protocol: as §6

For orientation: Ki means a dissociation constant, usually derived from enzyme kinetics or from competition with a known ligand. As a reminder, the CC50 is the concentration at which the toxic effect on the cells reaches its halfway point. Broadly, the EC50 is the midpoint of the concentration-response curve. What is called Km is the concentration of substrate that gives half-maximal velocity.

Coagulation factor X (Homo sapiens), sequence (P00742 41-179 limits assumed): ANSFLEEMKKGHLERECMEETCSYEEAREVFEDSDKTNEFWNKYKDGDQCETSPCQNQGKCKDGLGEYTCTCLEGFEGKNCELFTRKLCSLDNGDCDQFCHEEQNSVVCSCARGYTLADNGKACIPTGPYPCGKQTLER
Coagulation factor X (Homo sapiens), sequence (P00742 235-488 limits assumed): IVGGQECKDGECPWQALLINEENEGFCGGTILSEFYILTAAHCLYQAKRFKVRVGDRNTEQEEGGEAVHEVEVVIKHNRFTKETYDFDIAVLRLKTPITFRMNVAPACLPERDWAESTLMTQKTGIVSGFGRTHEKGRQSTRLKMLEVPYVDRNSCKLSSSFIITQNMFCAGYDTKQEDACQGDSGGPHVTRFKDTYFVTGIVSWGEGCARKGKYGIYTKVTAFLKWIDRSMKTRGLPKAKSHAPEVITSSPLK

For `COc1cccc(C(NC(=O)c2ccccc2)c2ccc3cccnc3c2O)c1` (configuration not stated), the Ki in series [1] turned out to be 3.2 µM; in series [2] it was 28.6 µM. Moreover, the Activity result in series [3] is “Toxic”.
Take `Oc1ccccc1C(Nc1nccs1)c1ccc2cccnc2c1O` (configuration not stated): the Ki in [1] is 3.4 µM; in [2], 30.2 µM. Further, the midpoint of cytotoxicity in series [4], the CC50 at 24 h, lay at 140 µM. The EC50 in [5] was determined as 1.4 µM. In addition, the inhibition entry in [6], in series [8], in series [9] and in series [10] was “Active” each time. Besides, in [7], the selectivity ratio turned out to be 100. In addition, the inhibition entry in [11] and in [12] was “inactive” each time.
Take `CCn1c(SCC(=O)c2ccccc2)nc2ccccc2c1=O`: the inhibition constant (Ki) in [1] is 37.3 µM; in series [2] it was 17 µM.
For the compound `Cc1cc(=O)oc2cc(NC(=O)[C@H](CCCNC(=N)N)NC(=O)[C@H](CCCCN)NC(=O)CNC(=O)OC(C)(C)C)ccc12` (Boc-Gly-Lys-Arg-{AMC}), the Km in [6] came to 737 µM.
